# Key:
# [1] = Cytotoxicity against human UCH2 cells assessed as reduction in cell viability incubated for 72 hrs by alamar blue assay; format: functional, cell-based; conditions: UCH2, 72 h
# In short: (§1)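 Cells seeded in 384-well plates and dosed 24 h after plating, in quadruplicate. Viability was read by alamarBlue fluorescence at 72 h. IC50 came from nonlinear regression as the mean of 4 replicates. Growth media carried 10% FBS and 1% pen/strep: UCH1/UCH2 in 4:1 IMDM:RPMI-1640 in gel-coated flasks; A431, PANC1 and WS1 in DMEM; DU145 and MCF7 in MEM; 5637 in RPMI-1640.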
# A-431 = assay: Cytotoxicity against human A-431 cells assessed as reduction in cell viability incubated for 72 hrs by alamar blue assay; format: functional, cell-based; conditions: A-431, 72 h; in short: as §1
# [2] = Cytotoxicity against human WS1 cells assessed as reduction in cell viability incubated for 72 hrs by alamar blue assay; format: cell-based; conditions: WS1, 72 h; in short: as §1
# MCF7 = assay: Cytotoxicity against human MCF7 cells assessed as reduction in cell viability incubated for 72 hrs by alamar blue assay; format: functional, cell-based; conditions: MCF7, 72 h; in short: as §1
# [3] = Cytotoxicity against human UCH1 cells assessed as reduction in cell viability incubated for 72 hrs by alamar blue assay; format: functional, cell-based; conditions: UCH1, 72 h; in short: as §1
# PANC-1 [4] = assay: Cytotoxicity against human PANC1 cells assessed as reduction in cell viability incubated for 72 hrs by alamar blue assay; format: functional, cell-based; conditions: PANC-1, 72 h; in short: as §1
# 5637 = assay: Cytotoxicity against human 5637 cells assessed as reduction in cell viability incubated for 72 hrs by alamar blue assay; format: functional, cell-based; conditions: Homo sapiens, 5637, 72 h; in short: as §1
# DU-145 = assay: Cytotoxicity against human DU-145 cells assessed as reduction in cell viability incubated for 72 hrs by alamar blue assay; format: functional, cell-based; conditions: DU-145, 72 h; in short: as §1
# L1210 = assay: Cytotoxicity against mouse L1210 cells; format: functional, cell-based
# K562 = assay: Cytotoxicity against human K562 cells; format: functional, cell-based
# Cryptococcus neoformans = assay: Antifungal activity against Cryptococcus neoformans; format: functional
# PANC-1 [5] = assay: Cytotoxicity against human PANC1 cells assessed as reduction in cell viability incubated upto 72 hrs by MTT assay; format: functional, cell-based; conditions: PANC-1, 72 h
# [6] = target: T1, Neutral amino acid transporter B(0) (Homo sapiens, UniProt Q15758); assay: Inhibition of ASCT2 (unknown origin)
# T1 sequence (Q15758 whole entry): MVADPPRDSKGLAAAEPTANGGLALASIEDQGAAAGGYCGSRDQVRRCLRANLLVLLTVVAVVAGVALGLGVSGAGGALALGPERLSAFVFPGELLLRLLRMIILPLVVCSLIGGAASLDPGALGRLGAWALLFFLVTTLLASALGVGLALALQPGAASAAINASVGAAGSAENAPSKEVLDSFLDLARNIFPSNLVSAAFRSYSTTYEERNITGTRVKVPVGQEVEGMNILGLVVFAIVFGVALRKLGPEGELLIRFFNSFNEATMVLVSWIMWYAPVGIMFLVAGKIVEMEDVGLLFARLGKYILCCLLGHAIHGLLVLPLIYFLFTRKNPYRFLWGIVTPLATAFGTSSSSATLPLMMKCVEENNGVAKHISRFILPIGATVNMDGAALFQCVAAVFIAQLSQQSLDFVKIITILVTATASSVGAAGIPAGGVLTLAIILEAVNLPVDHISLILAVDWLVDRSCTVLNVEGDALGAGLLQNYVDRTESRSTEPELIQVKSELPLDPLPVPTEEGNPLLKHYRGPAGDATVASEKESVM
# Staphylococcus aureus = assay: Antibacterial activity against Staphylococcus aureus; format: functional
# Listeria monocytogenes = assay: Antibacterial activity against Listeria monocytogenes; format: functional
# Enterococcus faecalis = assay: Antibacterial activity against Enterococcus faecalis; format: functional
# [7] = system: Feline immunodeficiency virus; assay: Antiviral activity against Feline immunodeficiency virus; format: functional, organism-based
SMILES,IC50 [1] [µM],IC50 (A-431) [µM],IC50 [2] [µM],IC50 (MCF7) [µM],IC50 [3] [µM],IC50 (PANC-1 [4]) [µM],IC50 5637 [µM],IC50 (DU-145) [µM],IC50 (L1210) [µM],IC50 (K562) [µM],MIC (Cryptococcus neoformans) [µg/mL],IC50 (PANC-1 [5]) [µM],IC50 [6] [µM],MIC (Staphylococcus aureus) [µg/mL],MIC (Listeria monocytogenes) [µg/mL],MIC (Enterococcus faecalis) [µg/mL],EC50 [7] [µM]
Clc1nss/c1=N\c1ccc2c(c1)OCO2,22,95,84,19,28,24,32,17,–,–,–,–,–,–,–,–,–
c1ccc(/N=c2\ssnc2N2CCN(CCNc3ccccc3)CC2)cc1,21,87,55,10,25,67,18,55,–,–,–,–,–,–,–,–,–
Clc1nss/c1=N\c1ccc(OCc2ccccc2)cc1,> 100,> 100,> 100,50,44,> 100,13,45,–,–,–,–,–,–,–,–,–
Clc1nss/c1=N\c1cc(-c2ccccc2)nn1Cc1ccccc1,52,> 100,> 100,30,30,18,16,14,–,–,–,–,–,–,–,–,–
N#Cc1c(Br)cccc1/N=c1\ssnc1Cl,65,> 100,> 100,28,39,13,14,42,–,–,–,–,–,–,–,–,–
N#CC1=Nc2c(c(-c3ccccc3)nn2-c2ccccc2)SS1,68,72,> 100,36,55,75,14,16,–,–,–,–,–,–,–,–,–
N#CSCCN1CCN(c2nssc2=O)CC1,14,25,17,5.4,12,11,39,3.3,–,–,–,–,–,–,–,–,–
N#Cc1cnn(CCc2ccccc2)c1/N=c1\ssnc1Cl,–,–,–,–,–,–,–,–,5,3,–,–,–,–,–,–,–
CN(CCN1CCN(c2nssc2=O)CC1)c1ccccc1,17,17,20,2.2,12,21,12,4.4,–,–,–,–,–,–,–,–,–
N#Cc1ccccc1/N=c1\ssnc1Cl,–,–,–,–,–,–,–,–,–,–,8,–,–,–,–,–,–
O=c1ssnc1N1CCN(CCSc2nc3ccccc3s2)CC1,31,90,92,9.9,25,77,33,22,–,–,–,–,–,–,–,–,–
Cc1[nH]c2ccccc2c1CCNCc1ccc(/C=C/C(=O)NO)cc1 [PANOBINOSTAT],–,–,–,–,–,–,–,–,–,–,–,1,–,–,–,–,–
N#CSCCN1CCN(c2nss/c2=N\c2ccccc2)CC1,38,> 100,> 100,32,38,16,93,14,–,–,–,–,–,–,–,–,–
N#CC1=Nc2c(c(-c3ccccc3)nn2Cc2ccccc2)SS1,> 100,54,51,54,> 100,> 100,8.7,32,–,–,–,–,–,–,–,–,–
CC.FC(F)(F)Oc1ccc(/N=c2\ssnc2Cl)cc1Cl,43,> 100,> 100,88,> 100,> 100,33,32,–,–,–,–,8.1,–,–,–,–
Clc1nss/c1=N\c1ccccc1,–,–,–,–,–,–,–,–,–,–,–,–,–,16,16,16,–
CCOC(=O)c1c2n[se]sc-2c(Cl)c1Cl,–,–,–,–,–,–,–,–,–,–,–,–,–,–,–,–,0.082
FC(F)(F)Oc1ccc(/N=c2\ssnc2Cl)cc1Br,85,100,> 100,73,34,> 100,36,52,–,–,–,–,–,–,–,–,–

# From ChEMBL document CHEMBL4819119, “Design and evaluation of 1,2,3-dithiazoles and fused 1,2,4-dithiazines as anti-cancer agents” (Bioorg Med Chem Lett, 2021)
